ChEMBL document CHEMBL5724801, “EUbOPEN Chemogenomics Library - Multiplex” (2024)
Values joined by “and” are separate entries in the source; they are usually repeats but may differ in a detail not shown here. Identical values can stand only once.

Tested on: Fibroblast
Experiment: Multiplex assay against human fibroblast
Format: toxicity, cell-based
In short: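 Values for tubulin, mitochondrial-mass and membrane-permeability phenotypes are per cents of cells with healthy nuclei. These cells were identified by CellPathfinder machine-learning gating of live cells that had been stained at seeding with Hoechst33342, BioTracker Green Microtubule Cytoskeleton Dye, MitoTracker Red and Annexin V Alexa Fluor 680 and imaged on a CQ1 microscope at 37°C and 5% CO2 after compound addition. The gating first set Hoechst high-intensity objects apart from normal cells, then split normal cells into healthy, pyknosed or fragmented nuclei, and pyknosed cells into mitotic or apoptotic.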

[1] = 12 h, 1 µM, compound concentration 1 uM
[2] = 12 h, 10 µM, compound concentration 10 uM
[3] = 24 h, 1 µM, compound concentration 1 uM
[4] = 24 h, 10 µM, compound concentration 10 uM
[5] = 48 h, 1 µM, compound concentration 1 uM
[6] = 48 h, 10 µM, compound concentration 10 uM

## O=C(Nc1ccccc1Br)N[C@@H]1CCN(c2ccc(C(F)(F)F)cn2)C1 [SB-705498]
[1]
  Population Apoptotic (%): 20% and 15.79%
  Population Healthy Nuclei (%): 43.71% and 74.07%
  Population Hoechst High Intensity Objects (%): 0%
  Population Membrane Permeable-Phenotype (%): 3.03% and 0%
  Population Mitochondria Different-Phenotype (%): 12.12% and 8.57%
  Population Mitotic Cells (%): 80% and 84.21%
  Population Normal (%): 100%
  Population Pyknosed Nuclei (%): 29.8% and 20.11%
  Population Tubulin-Different-Phenotype (%): 33.33% and 14.29%
  Total Cell Count: 151 and 189
[2]
  Population Apoptotic (%): 10.94% and 22.22%
  Population Fragmented Nuclei (%): 10.95% and 8.47%
  Population Healthy Nuclei (%): 57.21% and 76.27%
  Population Hoechst High Intensity Objects (%): 0%
  Population Membrane Permeable-Phenotype (%): 3.48% and 7.41%
  Population Mitochondria Different-Phenotype (%): 15.65% and 15.56%
  Population Mitotic Cells (%): 89.06% and 77.78%
  Population Normal (%): 100%
  Population Pyknosed Nuclei (%): 31.84% and 15.25%
  Population Tubulin-Different-Phenotype (%): 15.65% and 42.22%
  Total Cell Count: 201 and 177
[3]
  Population Apoptotic (%): 15.62% and 20%
  Population Healthy Nuclei (%): 57.14% and 83%
  Population Hoechst High Intensity Objects (%): 0%
  Population Membrane Permeable-Phenotype (%): 3.12% and 1.81%
  Population Mitochondria Different-Phenotype (%): 11.46% and 8.43%
  Population Mitotic Cells (%): 84.38% and 80%
  Population Normal (%): 100%
  Population Pyknosed Nuclei (%): 19.05% and 12.5%
  Population Tubulin-Different-Phenotype (%): 30.21% and 13.86%
  Total Cell Count: 168 and 200
[4]
  Population Apoptotic (%): 18.03% and 12%
  Population Fragmented Nuclei (%): 9.01% and 6.59%
  Population Healthy Nuclei (%): 64.81% and 78.44%
  Population Hoechst High Intensity Objects (%): 0%
  Population Membrane Permeable-Phenotype (%): 5.3% and 5.34%
  Population Mitochondria Different-Phenotype (%): 9.93% and 20.61%
  Population Mitotic Cells (%): 81.97% and 88%
  Population Normal (%): 100%
  Population Pyknosed Nuclei (%): 26.18% and 14.97%
  Population Tubulin-Different-Phenotype (%): 29.8% and 41.98%
  Total Cell Count: 233 and 167
[5]
  Population Apoptotic (%): 25% and 18.18%
  Population Fragmented Nuclei (%): 16.97% and 7.55%
  Population Healthy Nuclei (%): 73.33% and 87.26%
  Population Hoechst High Intensity Objects (%): 0%
  Population Membrane Permeable-Phenotype (%): 3.31% and 0.54%
  Population Mitochondria Different-Phenotype (%): 12.4% and 3.24%
  Population Mitotic Cells (%): 75% and 81.82%
  Population Normal (%): 100%
  Population Pyknosed Nuclei (%): 9.7% and 5.19%
  Population Tubulin-Different-Phenotype (%): 12.4% and 13.51%
  Total Cell Count: 165 and 212
[6]
  Population Apoptotic (%): 31.25% and 21.43%
  Population Fragmented Nuclei (%): 9.02% and 8.28%
  Population Healthy Nuclei (%): 84.43% and 83.43%
  Population Hoechst High Intensity Objects (%): 0%
  Population Membrane Permeable-Phenotype (%): 1.46% and 9.93%
  Population Mitochondria Different-Phenotype (%): 12.62% and 5.67%
  Population Mitotic Cells (%): 68.75% and 78.57%
  Population Normal (%): 100%
  Population Pyknosed Nuclei (%): 6.56% and 8.28%
  Population Tubulin-Different-Phenotype (%): 17.48% and 42.55%
  Total Cell Count: 244 and 169
